Paper PMC3517046 (ChemMedChem, 2011)

What was measured:
ATX [1] = target: T1, ATX (Homo sapiens, UniProt Q13822); test: Inhibition of LPA production from ADMAN-LPC by ATX; assay type: biochemical; conditions: compound 3 μM, 0.5 μM ADMAN-LPC, 100 nM ATX
How it was run: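 ADMAN-LPC (0.5 µM final) was incubated with 100 nM ATX, with or without 3 µM test compound, at 37 °C for 4 h. Lipids were extracted and separated by silica TLC in CHCl3/MeOH/NH4OH (60:35:8). Fluorescent LPC and LPA bands were visualized under a UV imager.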

[2] = Pharmacokinetics after i.v. bolus; assay type: in vivo, Sprague-Dawley rats; conditions: rat
How it was run: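 Male Sprague–Dawley rats (250–275 g) fitted with jugular and femoral catheters received a single 5.8 mg/kg i.v. femoral bolus; drug was dissolved in propylene glycol and diluted in rat plasma. Jugular blood was drawn from 5 to 1440 min into lithium heparin. Plasma was butanol-extracted at pH 4.0 with internal standard and quantified by LC-MS/MS on a C8 column. Non-compartmental analysis gave AUC (trapezoidal), CL=dose/AUC, MRT=AUMC/AUC and Vdss=CL×MRT.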

ATX [3] = target: T1, ATX; test: Inhibition of pNP-TMP hydrolysis by ATX; assay type: biochemical; conditions: compound 10 μM, 5 mM pNP-TMP, 4 nM ATX; compared with LPA 18:1 10 μM
How it was run: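 Reactions held 4 nM ATX and 5 mM pNP-TMP, with vehicle or 10 µM test compound, in Tris 50 mM/NaCl 140 mM/KCl 5 mM/CaCl2 1 mM/MgCl2 1 mM, pH 8.0. They ran at 37 °C with absorbance monitored at 405 nm.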

MM1 hepatoma cells = test: MM1 cell invasion of HUVEC monolayers; assay type: cell-based, rat
How it was run: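 HUVECs (passage 7, 1.3×10^5/well) were grown on 0.2% gelatin for two days to confluence. Rat MM1 hepatoma cells, calcein AM-labelled (2 µg/mL, 2 h), were seeded at 5×10^4/well. Invasion ran 24 h in MCDB-131 with 1% serum, with or without 1.5 µM LPC (BSA-complexed, 30 µM BSA final). After five PBS rinses and formalin fixation, flattened cells beneath the monolayer were counted in ≥5 fields at 100×.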

[4] = target: recombinant, purified human ATX (Homo sapiens, UniProt Q13822); test: ATX IC50 and mechanism of inhibition; assay type: biochemical
How it was run: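 Recombinant purified human ATX with FS3 (1 µM final) in Tris 50 mM, NaCl 140 mM, KCl 5 mM, CaCl2 1 mM, MgCl2 1 mM, pH 8.0, plus 15 µM fatty-acid-free BSA. IC50 came from full dose-responses. For mechanism, FS3 was varied 0.3–20 µM at three inhibitor levels including zero.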

plasma LPA = test: Plasma LPA levels after i.v. bolus; assay type: in vivo, Sprague-Dawley rats; conditions: rat, i.v. 5.8 mg/kg, first rapid decrease
Swiss mice = test: Acute murine toxicity study; assay type: in vivo; conditions: 1-10-30 mg/kg/day for 10 days
NPP7 = target: T2, NPP7 (Homo sapiens, UniProt Q6UWV6); test: NPP7 inhibition assay; assay type: biochemical; conditions: read-out: NPP7 Activity, % control (10μM)
T2 sequence (Q6UWV6 22-458): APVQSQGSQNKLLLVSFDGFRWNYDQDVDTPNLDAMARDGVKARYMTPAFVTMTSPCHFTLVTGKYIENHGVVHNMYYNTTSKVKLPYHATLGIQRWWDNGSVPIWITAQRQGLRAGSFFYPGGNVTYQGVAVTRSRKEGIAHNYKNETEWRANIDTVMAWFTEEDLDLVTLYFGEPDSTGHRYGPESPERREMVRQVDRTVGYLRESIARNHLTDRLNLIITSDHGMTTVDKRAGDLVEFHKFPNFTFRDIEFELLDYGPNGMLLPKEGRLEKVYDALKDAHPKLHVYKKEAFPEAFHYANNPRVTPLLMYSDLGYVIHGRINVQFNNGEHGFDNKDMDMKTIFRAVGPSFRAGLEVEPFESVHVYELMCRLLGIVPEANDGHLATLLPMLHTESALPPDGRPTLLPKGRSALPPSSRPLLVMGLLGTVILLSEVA
How it was run: (§1)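 Recombinant purified NPP6 or NPP7 (8.3 nM final) was incubated with pNPPC (10 µM) and a single 10 µM compound concentration. Liberated p-nitrophenol was read at 405 nm for up to 1 h, within the linear range. Activity was normalized to vehicle control.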

NPP6 = target: T3, NPP6 (Homo sapiens, UniProt Q6UWR7); test: NPP6 inhibition assay; assay type: biochemical; conditions: read-out: NPP6 Activity, % control (10μM)
T3 sequence (Q6UWR7 23-440): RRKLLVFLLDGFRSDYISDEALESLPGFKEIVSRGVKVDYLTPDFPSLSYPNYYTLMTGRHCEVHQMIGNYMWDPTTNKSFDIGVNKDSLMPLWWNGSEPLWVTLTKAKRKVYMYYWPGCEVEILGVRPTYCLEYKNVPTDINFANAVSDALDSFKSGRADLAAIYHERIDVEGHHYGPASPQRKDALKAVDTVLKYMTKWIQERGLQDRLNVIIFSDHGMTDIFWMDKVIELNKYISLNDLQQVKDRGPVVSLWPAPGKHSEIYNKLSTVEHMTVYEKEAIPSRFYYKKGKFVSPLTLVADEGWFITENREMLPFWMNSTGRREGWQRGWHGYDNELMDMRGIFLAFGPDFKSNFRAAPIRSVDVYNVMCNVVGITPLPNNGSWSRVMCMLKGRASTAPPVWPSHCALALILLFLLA
How it was run: as §1

[5] = male, Sprague-Dawley, plasma, iv, 5.8 mg/kg

| Structure (SMILES) | inhibition of hydrolysis of ADMAN-LPC (LPA production) (ATX [1]) | MRT [2, 5] | clearance [2, 5] | half-life ([2]; male, Sprague-Dawley, plasma, iv, 5.8 mg/kg, terminal half-life, i.v. 5.8 mg/kg) | mean plasma residence time ([2]; i.v. 5.8 mg/kg) | inhibition of hydrolysis of pNP-TMP (ATX [3]) | basal rate of invasion of HUVEC monolayer (MM1 hepatoma cells; compounds alone, without LPC) | LPC-dependent invasion of the HUVEC monolayer (MM1 hepatoma cells; with 1.5 μM LPC, 24 h) | ATX Mechanism of Inhibition ([4]; FS-3 substrate 0.3-20 μM, inhibitor 0, 0.5x, 2x IC50) | ATX Ki′ ([4]; affinity for enzyme substrate complex, FS-3) | time of nadir of plasma LPA levels (plasma LPA) | death (Swiss mice) | non-observable adverse effect level (Swiss mice; i.p.) | remaining activity at 10 µM (NPP7) | remaining activity at 10 µM (NPP6) |
| --- | --- | --- | --- | --- | --- | --- | --- | --- | --- | --- | --- | --- | --- | --- | --- |
| CCCCCCCCCCCCCCCc1ccc(CP(=O)(O)O)cc1 [Compound 22, 4-pentadecylbenzylphosphonic acid] | inhibited | 7.6 h | 8.6 ± 0.5 mL/min/kg | 10 h | 7.6 ± 0.5 h | inhibit the hydrolysis | did not reduce | dose-dependently inhibited | Mixed | 280 nM | 60 min | No death was detected in any of the groups | > 10 mg/kg |  |  |
| CCCCCCCCCCCCCC(=O)Nc1ccc(CP(=O)(O)O)cc1 [Compound S32826, 4-tetradecanoylaminobenzyl phosphonic acid] |  |  |  |  |  |  |  |  |  |  |  |  |  | 101% | 102% |
